Measurements pooled from the literature.
Lines come from different studies, so protocols differ.
Target: Amine oxidase [flavin-containing] A (MAOA, Homo sapiens, UniProt P21397)
Observed: enzyme activity
Mode: inhibitor
One construct used (P21397 1-527): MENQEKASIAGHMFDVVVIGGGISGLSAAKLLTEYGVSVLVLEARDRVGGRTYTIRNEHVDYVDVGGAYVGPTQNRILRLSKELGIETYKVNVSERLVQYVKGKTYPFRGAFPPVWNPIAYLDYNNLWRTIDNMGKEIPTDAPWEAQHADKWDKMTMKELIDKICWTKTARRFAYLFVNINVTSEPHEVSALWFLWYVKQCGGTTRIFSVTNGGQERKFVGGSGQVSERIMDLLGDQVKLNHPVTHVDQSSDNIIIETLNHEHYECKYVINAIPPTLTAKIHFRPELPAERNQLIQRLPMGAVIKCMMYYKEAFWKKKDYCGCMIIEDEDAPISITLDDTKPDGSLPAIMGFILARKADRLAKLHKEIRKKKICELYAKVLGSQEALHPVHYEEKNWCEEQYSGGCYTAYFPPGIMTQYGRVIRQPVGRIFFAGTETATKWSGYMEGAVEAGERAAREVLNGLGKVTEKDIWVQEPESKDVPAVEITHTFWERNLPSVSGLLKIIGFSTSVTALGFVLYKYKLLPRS

Structure (SMILES)	method	pH	endpoint	value
C#CCOc1ccc(/C=C/C(=O)N2CCc3ccccc3C2)cc1OC	fluorescence		IC50	64 µM
COC(=O)c1ccc(C(=O)OC)c(NC(=O)c2cc(Cl)ccc2O)c1			IC50	> 5 µM
O=C1C[C@@H](c2ccc(O)cc2)Oc2cc(O)cc(O)c21			IC50	8.64 µM
O=C(O)c1cc(O)c2c(c1)C(=O)c1cc(O)cc(O)c1C2=O			IC50	47.1 µM
COc1ccc(/C=C/C(=O)N2CCC(Cc3ccccc3)CC2)cc1OC	fluorescence		IC50	66.1 µM
O=C1c2c(O)cc(O)cc2O[C@H](c2ccc(O)cc2)[C@H]1O			IC50	14.6 µM
COc1cc(/C=C/C(=O)N2CCc3ccccc3C2)ccc1OC1CCCCC1	fluorescence		IC50	65.3 µM
CN1CCN(C(=O)CN[C@@H]2C[C@H]2c2ccc(OCc3ccccc3)cc2)CC1	luciferase		IC50	0.51 µM
c1cc2c(cc1C1CCCCC1)c1c3n2CCNC3CCC1 (centres unmarked)		pH 7.5	Ki	5.3 µM
O=C(Nc1ccc([N+](=O)[O-])cc1Cl)c1cc2ccccc2o1			IC50	0.293 µM
O=c1c(O)c(-c2ccc(O)c(O)c2)oc2cc(O)ccc12			IC50	4.62 µM
